Experimental data published in ChEMBL document CHEMBL1126793, “Effect of trifluoromethyl and other substituents on activity of xanthines at adenosine receptors” (J Med Chem, 1993).

What was measured:
[1] = target: Adenosine receptor A2a (Rattus norvegicus) (UniProt P30543); assay: Inhibition of [3H]-CGS- 21680 binding to Adenosine A2A receptor in rat brain membranes at 100 uM; type: cell membranes
Procedure, shortened: (§1)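 Rat striatal membranes incubated with 4 nM [3H]CGS 21680 as the A2a radioligand. Nonspecific binding was defined with 20 μM 2-chloroadenosine. The value is percent inhibition of specific binding at the highest concentration tested, which was sometimes limited by solubility.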

Adenosine receptor A1 = target: T1, Adenosine receptor A1 (Rattus norvegicus, UniProt P25099); assay: Binding affinity for adenosine A1 receptor from rat brain membranes using [3H]PIA as radioligand
T1 sequence (P25099 whole entry): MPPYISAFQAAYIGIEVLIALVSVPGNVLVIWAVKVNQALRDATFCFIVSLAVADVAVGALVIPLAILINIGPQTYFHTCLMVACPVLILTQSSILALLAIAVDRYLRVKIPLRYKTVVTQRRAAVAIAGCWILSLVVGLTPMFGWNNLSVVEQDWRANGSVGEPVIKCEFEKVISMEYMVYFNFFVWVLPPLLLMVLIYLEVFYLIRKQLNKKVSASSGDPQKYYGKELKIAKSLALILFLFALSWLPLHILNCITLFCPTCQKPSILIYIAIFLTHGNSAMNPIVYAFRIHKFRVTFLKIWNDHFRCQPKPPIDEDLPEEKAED

Adenosine receptor A2a = Adenosine receptor A2a (Rattus norvegicus, UniProt P30543); assay: Binding affinity for adenosine A2A receptor from rat brain membranes using [3H]CGS-21680
[2] = target: T2, Adenosine receptor A1 (Rattus norvegicus) (UniProt P25099); assay: Inhibition of [3H]PIA binding to Adenosine A1 receptor in rat brain membranes at 100 uM; type: cell membranes; details: 250 uM, in the assay text read “250 uM” for “100 uM”
T2 sequence (whole entry): T1 sequence (P25099 whole entry)
Procedure, shortened: (§2)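 Rat brain membranes labelled with 1 nM [3H]-N6-[(R)-phenylisopropyl]adenosine for A1 sites. Nonspecific binding was defined with 10 μM 2-chloroadenosine. The value is percent inhibition of specific binding at the highest concentration tested, which was sometimes limited by solubility.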

[3] = target: Adenosine receptor A2a (Rattus norvegicus) (UniProt P30543); assay: Inhibition of [3H]-CGS- 21680 binding to Adenosine A2A receptor in rat brain membranes at 250 uM; type: cell membranes; procedure, shortened: as §1
[4] = target: Adenosine receptor A2a (Rattus norvegicus) (UniProt P30543); assay: Inhibition of [3H]-CGS- 21680 binding to Adenosine A2A receptor in rat brain membranes at […]; type: cell membranes; procedure, shortened: as §1
[5] = target: T2, Adenosine receptor A1 (Rattus norvegicus); assay: Inhibition of [3H]PIA binding to A1 adenosine receptor in rat brain membranes at 250 uM; type: cell membranes; procedure, shortened: as §2
[6] = target: Adenosine receptor A2a (Rattus norvegicus) (UniProt P30543); assay: Inhibition of [3H]-CGS- 21680 binding to Adenosine A2A receptor in rat brain membranes at 20 uM; type: cell membranes; procedure, shortened: as §1

Sequence of Adenosine receptor A2a (Rattus norvegicus) (P30543 whole entry): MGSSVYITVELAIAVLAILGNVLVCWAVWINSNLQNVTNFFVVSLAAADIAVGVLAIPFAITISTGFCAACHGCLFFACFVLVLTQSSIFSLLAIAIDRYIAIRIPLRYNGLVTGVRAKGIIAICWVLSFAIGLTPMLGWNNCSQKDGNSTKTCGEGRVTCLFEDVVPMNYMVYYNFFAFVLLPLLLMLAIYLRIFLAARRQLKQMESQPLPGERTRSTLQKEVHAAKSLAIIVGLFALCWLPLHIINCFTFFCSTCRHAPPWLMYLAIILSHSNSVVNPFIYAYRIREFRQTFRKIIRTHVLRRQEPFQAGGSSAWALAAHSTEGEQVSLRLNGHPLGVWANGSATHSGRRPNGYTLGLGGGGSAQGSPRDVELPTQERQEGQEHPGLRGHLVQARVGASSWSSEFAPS
Sequence of Adenosine receptor A2a (P30543 whole entry): as above

Structure (SMILES) | Ki (Adenosine receptor A1) [µM] | Ki (Adenosine receptor A2a) [µM] | further results
Cn1c(=O)c2c(nc(-c3ccc(S(=O)(=O)O)cc3)n2C)n(C)c1=O | – | 20 | inhibition [2]: 3.3%
Cn1c(=O)c2nc(C3CCC3)[nH]c2n(C)c1=O | 0.19 | 2.8 | –
Cn1c(-c2ccccc2)nc2c1c(=O)[nH]c(=O)n2C | – | 12 | –
Cc1nc2c(=O)n(C)c(=O)n(C)c2[nH]1 | 8.8 | – | inhibition [3]: 34%
C=CCn1c(=O)c2c(nc(-c3ccccc3)n2C)n(C)c1=O | 9 | 12 | –
Cn1c(=O)c2[nH]c(-c3ccc(S(=O)(=O)O)cc3)nc2n(C)c1=O | – | 5.8 | –
CCCn1c(=O)c2nc[nH]c2n(CCC)c1=O | – | 2.6 | –
CC(C)Cn1c(=O)n(C)c(=O)c2[nH]cnc21 [ISOBUTYLMETHYLXANTHINE] | – | 5.8 | –
C=CCn1c(=O)c2c(nc(-c3ccccc3)n2CC=C)n(C)c1=O | 0.66 | 7.7 | –
Cn1c(=O)c2[nH]c(Cl)nc2n(C)c1=O | – | – | inhibition [1]: 34%; inhibition [2]: 39%
Cn1c(=O)c2[nH]c(Br)nc2n(C)c1=O [PAMABROM] | 10.2 | – | inhibition [1]: 36%
CCCn1c(=O)c2nc(-c3ccc(S(N)(=O)=O)cc3)[nH]c2n(CCC)c1=O | – | 0.075 | –
Cn1c(=O)c2c(nc(-c3ccccc3)n2C)n(C)c1=O | – | 16 | –
Cn1c(-c2ccc(S(=O)(=O)O)cc2)nc2c1c(=O)[nH]c(=O)n2C | – | – | inhibition [2]: 1.8%; inhibition [3]: 0%
Cn1c(=O)c2c(nc(C(F)(F)F)n2C)n(C)c1=O | – | 29 | inhibition [2]: 8%
C=CCn1c(=O)c2c(nc(-c3ccc(C(F)(F)F)cc3)n2C)n(C)c1=O | 5.7 | 11 | –
Cn1c(=O)c2c(nc(Br)n2C)n(C)c1=O | 49 | 12 | –
Cn1c(=O)c2[nH]c(-c3ccc(C(F)(F)F)cc3)nc2n(C)c1=O | 0.15 | 0.21 | –
CCCn1c(=O)c2[nH]c(-c3ccc(S(=O)(=O)O)cc3)nc2n(CCC)c1=O | – | 0.79 | –
Cn1c(=O)c2nc(C(F)(F)F)[nH]c2n(C)c1=O | – | – | inhibition [5]: 0%; inhibition [3]: 0%
Cn1c(=O)c2c(nc(-c3ccc(C(F)(F)F)cc3)n2C)n(C)c1=O | 17 | 16 | –
Cn1c(=O)c2c(nc(/C=C/C(=O)O)n2C)n(C)c1=O | – | 42 | inhibition [2]: 3%
Cn1c(-c2ccc(S(N)(=O)=O)cc2)nc2c1c(=O)[nH]c(=O)n2C | – | – | inhibition [2]: 33%; inhibition [3]: 42%
CCCn1c(=O)c2nc(C(F)(F)F)[nH]c2n(CCC)c1=O | – | – | inhibition [2]: 4.5%; inhibition [6]: 4.3%
Cn1c(=O)c2c(nc(C3CCC3)n2C)n(C)c1=O | 30 | 19 | –

Second part, led by results:

Ki (Adenosine receptor A1) [µM] | Ki (Adenosine receptor A2a) [µM] | Structure (SMILES) | further results
65 | – | CC(C)Cn1c(=O)n(C)c(=O)c2[nH]c(Br)nc21 | inhibition [1]: 10%
0.0075 | 0.042 | CCCn1c(=O)c2nc(-c3ccc(C(F)(F)F)cc3)[nH]c2n(CCC)c1=O | –
2.9 | 4.2 | C=CCn1c(-c2ccc(C(F)(F)F)cc2)nc2c1c(=O)n(CCC)c(=O)n2CCC | –
– | 0.14 | CCCn1c(=O)c2[nH]c(-c3ccccc3)nc2n(CCC)c1=O | –
0.38 | 0.44 | CCC/C=C/c1nc2c(=O)n(C)c(=O)n(C)c2[nH]1 | –
4.9 | 7.6 | Cc1nc2c(c(=O)n(C)c(=O)n2C)n1C | –
3.7 | – | Cn1c(-c2ccc(C(F)(F)F)cc2)nc2c1c(=O)[nH]c(=O)n2C | inhibition [4]: 10%
9.1 | – | CCC/C=C/c1nc2c(c(=O)n(C)c(=O)n2C)n1C | –
– | 0.97 | Cn1c(=O)c2[nH]c(-c3ccccc3)nc2n(C)c1=O [8-PHENYL THEOPHYLLINE] | –
– | 27 | C=CCn1c(=O)c2c(nc(-c3ccc(S(=O)(=O)O)cc3)n2C)n(C)c1=O | inhibition [2]: 35%
0.6 | 2.8 | CCCn1c(=O)c2nc(C)[nH]c2n(CCC)c1=O | –
12 | 0.61 | Cn1c(=O)c2c(nc(/C=C/C(=O)OC(C)(C)C)n2C)n(C)c1=O | –
